# Assay results reported in ChEMBL document CHEMBL4118021, “Studies of TAK1-centered polypharmacology with novel covalent TAK1 inhibitors” (Bioorg Med Chem, 2017).
# Legend:
# [1] = molecular target: T1, Serine/threonine-protein kinase LATS2 (Homo sapiens) (UniProt Q9NRM7); assay: Inhibition of LATS2 in human SKCO1 cells at 1 uM after 4 hrs using biotin labeled DIKPDNILIDLDGHIK probe by mass-spectrometric analysis relative to control; type: cell-based
# T1 sequence (whole entry): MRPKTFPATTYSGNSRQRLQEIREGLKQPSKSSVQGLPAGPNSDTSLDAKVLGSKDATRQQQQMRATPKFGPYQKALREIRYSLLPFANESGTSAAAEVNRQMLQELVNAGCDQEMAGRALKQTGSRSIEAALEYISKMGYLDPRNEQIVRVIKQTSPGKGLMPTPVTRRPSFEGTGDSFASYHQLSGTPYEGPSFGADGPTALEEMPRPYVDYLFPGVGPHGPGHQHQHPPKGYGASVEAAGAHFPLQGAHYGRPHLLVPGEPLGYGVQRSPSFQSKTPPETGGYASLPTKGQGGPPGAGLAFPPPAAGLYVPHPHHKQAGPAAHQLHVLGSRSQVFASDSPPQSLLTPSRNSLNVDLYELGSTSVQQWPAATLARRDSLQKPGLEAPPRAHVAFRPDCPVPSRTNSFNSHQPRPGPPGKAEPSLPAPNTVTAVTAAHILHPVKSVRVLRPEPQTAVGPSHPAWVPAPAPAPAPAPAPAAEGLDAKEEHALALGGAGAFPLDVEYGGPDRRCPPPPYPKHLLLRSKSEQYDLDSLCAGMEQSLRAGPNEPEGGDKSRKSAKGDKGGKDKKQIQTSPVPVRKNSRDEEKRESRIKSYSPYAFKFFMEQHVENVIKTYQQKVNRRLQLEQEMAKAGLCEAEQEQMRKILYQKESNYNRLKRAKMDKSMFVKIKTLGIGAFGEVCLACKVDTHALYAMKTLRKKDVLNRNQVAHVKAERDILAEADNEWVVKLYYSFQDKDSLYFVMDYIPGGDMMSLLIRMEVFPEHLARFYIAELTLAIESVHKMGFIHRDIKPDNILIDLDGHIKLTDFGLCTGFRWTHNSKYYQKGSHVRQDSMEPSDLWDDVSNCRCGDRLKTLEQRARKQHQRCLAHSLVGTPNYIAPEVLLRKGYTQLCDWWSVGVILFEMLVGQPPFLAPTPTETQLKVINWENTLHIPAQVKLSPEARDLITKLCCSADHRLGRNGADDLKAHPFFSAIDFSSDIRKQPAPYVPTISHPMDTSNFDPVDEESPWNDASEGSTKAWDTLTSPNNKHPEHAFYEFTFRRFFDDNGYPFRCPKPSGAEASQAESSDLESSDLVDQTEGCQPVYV
# [2] = molecular target: T2, STE20-related kinase adapter protein beta (Homo sapiens) (UniProt Q9C0K7); assay: Inhibition of STLK6 in human SKCO1 cells at 1 uM after 4 hrs using biotin labeled SIKASHILISGDGLVTLSGLSHLHSLV probe by mass-spectrometric analysis relative to control; type: cell-based
# T2 sequence (whole entry): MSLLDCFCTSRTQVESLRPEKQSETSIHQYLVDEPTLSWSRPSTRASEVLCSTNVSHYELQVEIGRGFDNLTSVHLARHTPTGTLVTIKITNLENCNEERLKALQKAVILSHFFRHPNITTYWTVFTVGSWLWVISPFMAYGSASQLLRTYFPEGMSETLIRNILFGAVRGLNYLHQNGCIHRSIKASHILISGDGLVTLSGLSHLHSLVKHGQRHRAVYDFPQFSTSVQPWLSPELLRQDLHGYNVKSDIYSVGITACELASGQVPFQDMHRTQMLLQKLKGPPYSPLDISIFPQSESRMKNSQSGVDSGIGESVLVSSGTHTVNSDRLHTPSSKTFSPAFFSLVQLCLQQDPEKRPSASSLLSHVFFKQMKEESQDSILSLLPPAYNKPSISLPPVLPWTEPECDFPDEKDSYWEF
# Procedure, shortened: (§1)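 Live SK-CO-1 cells exposed to compound at 1 μM or DMSO for 4 h (KiNativ). Lysates then labeled with lysine-reactive ATP/ADP-biotin probe, and probe-labeled kinase peptides quantified by mass spectrometry. Percent inhibition of probe-dependent recovery calculated relative to DMSO-treated cells.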
# [3] = molecular target: T3, Mitogen-activated protein kinase kinase kinase 7 (Homo sapiens) (UniProt O43318); conditions: 1 uM
# T3 sequence (whole entry): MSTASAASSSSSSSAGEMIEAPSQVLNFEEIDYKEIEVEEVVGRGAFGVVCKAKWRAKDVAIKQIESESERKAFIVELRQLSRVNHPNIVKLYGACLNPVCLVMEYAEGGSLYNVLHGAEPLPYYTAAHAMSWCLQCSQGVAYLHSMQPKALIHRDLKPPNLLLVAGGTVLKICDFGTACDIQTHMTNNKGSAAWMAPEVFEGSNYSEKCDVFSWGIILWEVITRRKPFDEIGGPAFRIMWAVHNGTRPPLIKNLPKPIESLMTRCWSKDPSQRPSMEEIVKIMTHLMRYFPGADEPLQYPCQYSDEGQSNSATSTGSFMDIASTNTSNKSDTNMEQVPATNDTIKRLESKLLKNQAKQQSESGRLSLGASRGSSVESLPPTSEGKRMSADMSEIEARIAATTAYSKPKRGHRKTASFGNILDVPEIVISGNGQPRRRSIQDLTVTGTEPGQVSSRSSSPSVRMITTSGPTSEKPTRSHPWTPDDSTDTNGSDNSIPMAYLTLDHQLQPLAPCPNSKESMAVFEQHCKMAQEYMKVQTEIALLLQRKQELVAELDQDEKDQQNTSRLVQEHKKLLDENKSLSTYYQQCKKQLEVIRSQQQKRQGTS
# [4] = molecular target: T4, Protein kinase C zeta type (Homo sapiens) (UniProt Q05513); assay: Inhibition of PKCz in human SKCO1 cells at 1 uM after 4 hrs using biotin labeled DLKLDNVLLDADGHIK probe by mass-spectrometric analysis relative to control; type: cell-based; procedure, shortened: as §1
# T4 sequence (whole entry): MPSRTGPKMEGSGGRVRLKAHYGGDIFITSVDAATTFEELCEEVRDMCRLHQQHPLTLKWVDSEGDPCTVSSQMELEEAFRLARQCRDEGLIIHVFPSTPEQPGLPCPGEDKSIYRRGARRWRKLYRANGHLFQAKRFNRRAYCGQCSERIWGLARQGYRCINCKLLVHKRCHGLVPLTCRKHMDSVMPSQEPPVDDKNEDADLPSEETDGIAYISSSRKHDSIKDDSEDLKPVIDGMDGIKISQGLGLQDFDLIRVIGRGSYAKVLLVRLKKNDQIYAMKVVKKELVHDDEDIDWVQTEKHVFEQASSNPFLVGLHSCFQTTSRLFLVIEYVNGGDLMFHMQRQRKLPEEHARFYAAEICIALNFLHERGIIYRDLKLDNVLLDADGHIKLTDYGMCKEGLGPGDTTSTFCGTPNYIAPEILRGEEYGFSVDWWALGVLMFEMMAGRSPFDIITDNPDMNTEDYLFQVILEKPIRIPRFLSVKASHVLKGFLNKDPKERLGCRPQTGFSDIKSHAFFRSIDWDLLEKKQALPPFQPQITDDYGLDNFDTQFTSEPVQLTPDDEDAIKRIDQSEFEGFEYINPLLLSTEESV
SMILES,inhibition [1],inhibition [2],inhibition [3],inhibition [4]
COc1cc(O)c2c(c1)/C=C/C[C@H](O)[C@H](O)C(=O)/C=C\C[C@H](C)OC2=O,-0.3%,24.9%,90%,42.1%
C=CC(=O)Nc1ccccc1Nc1nc(Nc2ccc(N3CCN(C)CC3)cc2)ncc1Cl,40.7%,27.1%,90.3%,14.5%
C=CC(=O)Nc1ccccc1Oc1nc(Nc2cnn(CCOC)c2)ncc1Cl,6.7%,34.4%,31.2%,30%
